Assay results reported in paper PMC10286277 (ACS Omega, 2023).

Legend:
pUC19 DNA = test: Hydrolytic DNA cleavage, gel electrophoresis without external agent or light; type: biochemical; settings: 400 μM, control experiments
In short: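 pUC19 DNA (200 ng) in 50 mM Tris–HCl, pH 8, was incubated with test compound (0–400 μM) in 10 μL for 2 h at 37 °C, with no added agent and no light. Controls used Cu(OAc)₂·H₂O, free ligand or imidazole, each at 400 μM. Samples were run on 1% agarose in TAE (pH 8.4) for 1.5 h at 60 V, stained with 0.5 μg/mL ethidium bromide and imaged under UV for conversion to nicked circular form.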

breast cancer MDA-MB-231 = test: MTT cell viability assay; type: cell-based, human; settings: MDA-MB-231, 24 h
In short: (§1)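 Cells were seeded at 2×10^4 per well, held overnight at 37 °C in humidified CO₂ and treated with test compound at […] for 24 h. MTT (0.5 mg/mL) was added for 4 h in the dark and then removed. Formazan was dissolved in DMSO and absorbance read at 570 nm.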

cervical cancer HeLa = test: MTT cell viability assay; type: cell-based, human; settings: 24 h
In short: as §1

Q: With CC(=O)[O-].CC(=O)[O-].O.[Cu+2] [Cu(OAc)2·H2O, copper(II) acetate monohydrate] as the molecule, how does the “DNA cleavage by starting materials alone” value (pUC19 DNA) read?
A: The value was “No cleavage was detected”.

Q: For N.N.[Cl][Pt][Cl] [cisplatin, reference compound], which “sensitivity of cells in MTT cell viability assay (in words)” value (breast cancer MDA-MB-231) is on record?
A: Its value is “resistant”.

Q: And the IC50 (cervical cancer HeLa)?
A: Its IC50 is 30.9 ± 0.45 µM.

Q: For c1c[nH]cn1 [imidazole], which “DNA cleavage by starting materials alone” value (pUC19 DNA) is on record?
A: Its value is “No cleavage was detected”.

Q: Which “DNA cleavage by starting materials alone” value (pUC19 DNA) does the source give for 2-(2-Hydroxyphenyl)benzothiazoline here?
A: Its value is “No cleavage was detected”.
